Data taken from ChEMBL document CHEMBL1126794, “2-(Quinuclidin-3-yl)pyrido[4,3-b]indol-1-ones and isoquinolin-1-ones. Potent conformationally restricted 5-HT3 receptor antagonists” (J Med Chem, 1993).

Columns and labels:
[1] = target: T1, Serotonin 3 (5-HT3) receptor (Rattus norvegicus, UniProt P35563+Q9JJ16); experiment: Binding affinity against 5-hydroxytryptamine 3 (5-HT3) receptor in rat brain cortical membranes using radioligand [3H]quipazine; assay type: cell membranes
T1 sequence (P35563 whole entry): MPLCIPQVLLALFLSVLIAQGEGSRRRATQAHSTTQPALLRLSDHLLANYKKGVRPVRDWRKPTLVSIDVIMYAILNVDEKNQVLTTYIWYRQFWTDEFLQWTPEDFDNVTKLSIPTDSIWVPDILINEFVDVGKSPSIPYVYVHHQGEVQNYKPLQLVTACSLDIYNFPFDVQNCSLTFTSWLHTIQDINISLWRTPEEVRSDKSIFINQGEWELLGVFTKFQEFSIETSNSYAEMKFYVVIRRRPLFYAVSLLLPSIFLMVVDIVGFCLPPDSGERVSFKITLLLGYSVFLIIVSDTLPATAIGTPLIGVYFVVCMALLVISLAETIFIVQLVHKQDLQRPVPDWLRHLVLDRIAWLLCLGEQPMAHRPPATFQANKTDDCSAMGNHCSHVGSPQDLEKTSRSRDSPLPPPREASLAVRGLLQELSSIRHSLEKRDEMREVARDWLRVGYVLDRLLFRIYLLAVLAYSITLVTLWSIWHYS
T1 sequence (Q9JJ16 whole entry): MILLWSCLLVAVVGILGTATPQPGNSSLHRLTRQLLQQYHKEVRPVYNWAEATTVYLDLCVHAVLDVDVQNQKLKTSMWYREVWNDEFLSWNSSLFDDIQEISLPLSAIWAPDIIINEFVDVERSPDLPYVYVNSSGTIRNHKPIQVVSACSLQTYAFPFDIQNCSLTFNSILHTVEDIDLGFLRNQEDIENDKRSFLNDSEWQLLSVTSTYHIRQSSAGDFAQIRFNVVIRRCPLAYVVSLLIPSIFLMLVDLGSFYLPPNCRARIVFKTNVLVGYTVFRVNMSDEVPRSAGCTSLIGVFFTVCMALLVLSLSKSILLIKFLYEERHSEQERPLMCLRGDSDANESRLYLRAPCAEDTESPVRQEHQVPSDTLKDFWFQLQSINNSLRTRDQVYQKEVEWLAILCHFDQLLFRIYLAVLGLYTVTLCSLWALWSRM
How it was run: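 Rat cerebral cortex membranes, washed in 50 mM Tris pH 7.4, incubated 45 min at 25 °C in Tris-Krebs buffer pH 7.4 with 0.3–0.7 nM [3H]quipazine plus 0.1 μM paroxetine. Ten test concentrations from 1e-12 to 1e-4 M. Nonspecific binding defined with 1.0 μM racemic zacopride. Filtration, scintillation counting, IC50 by iterative fit, Ki by Cheng-Prusoff. Means of ≥3 determinations, or of two.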

Rattus norvegicus [2] = experiment: Potency to inhibit bradycardiac effect measured by Von Bezold-Jarisch assay in 8 anesthetized rats; assay type: functional; conditions: read-out: ID50 (the source's name)
How it was run: (§1)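 Male Sprague-Dawley rats, 250–380 g, under urethane (1.5 g/kg ip), with cannulated trachea and femoral veins; heart rate recorded by ECG. Lowest consistent bradycardic dose of 2-methyl-5-HT titrated iv, then given every 12 min. Increasing iv doses given 5 min before each challenge, with saline vehicle group.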

Canis familiaris [3] = experiment: Inhibition of emesis induced by intravenous administration of cisplatin in 6 dogs at 0.03 mg/kg; assay type: functional, Canis lupus familiaris
How it was run: (§2)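 Dogs, n = 6 per group, given one iv dose of test compound as an aqueous solution through a jugular vein cannula 30 min before iv cisplatin (3 mg/kg). Emetic episodes counted by continuous observation for 5 h after cisplatin. Results given as mean ± value versus control, with significance by Dunnett's t test.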

Canis familiaris [4] = experiment: Inhibition of emesis induced by peroral administration of cisplatin in 6 dogs at 1.0 mg/kg (p<0.01); assay type: functional, Canis lupus familiaris; conditions: route oral
How it was run: (§3)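 Single oral pretreatment in dogs (n = 6) by liquid gelatin capsule, 30 min before iv cisplatin at 3 mg/kg. Number of emetic episodes monitored continuously for 5 h after cisplatin. Significance versus control by Dunnett's t test.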

Canis familiaris [5] = experiment: Inhibition of emesis induced by peroral administration of cisplatin in 6 dogs at 0.01 mg/kg; assay type: functional, Canis lupus familiaris; conditions: route oral; how it was run: as §3
Rattus norvegicus [6] = experiment: Potency to inhibit bradycardiac effect measured by Von Bezold-Jarisch assay in 9 anesthetized rats; assay type: functional; parameters: ID50: unit not given here; conditions: for ED50: Rattus norvegicus, read-out: ID50 (the source's name); how it was run: as §1
Canis familiaris [7] = experiment: Inhibition of emesis induced by peroral administration of cisplatin in 6 dogs at 0.3 mg/kg (p<0.01); assay type: functional, Canis lupus familiaris; conditions: route oral; how it was run: as §3
Canis familiaris [8] = experiment: Inhibition of emesis induced by intravenous administration of cisplatin in 6 dogs at 0.1 mg/kg (p<0.01); assay type: functional, Canis lupus familiaris; how it was run: as §2
Canis familiaris [9] = experiment: Inhibition of emesis induced by peroral administration of cisplatin in 6 dogs at 0.03 mg/kg; assay type: functional, Canis lupus familiaris; conditions: route oral; how it was run: as §3
Canis familiaris [10] = experiment: Inhibition of emesis induced by peroral administration of cisplatin in 6 dogs at 0.1 mg/kg; assay type: functional, Canis lupus familiaris; conditions: route oral; how it was run: as §3
Canis familiaris [11] = experiment: Inhibition of emesis induced by intravenous administration of cisplatin in 6 dogs at 0.01 mg/kg; assay type: functional, Canis lupus familiaris; how it was run: as §2
Canis familiaris [12] = experiment: Inhibition of emesis induced by intravenous administration of cisplatin in 6 dogs at 0.3 mg/kg (p<0.01); assay type: functional, Canis lupus familiaris; how it was run: as §2
Canis familiaris [13] = experiment: Inhibition of emesis induced by intravenous administration of cisplatin in 6 dogs at 1 mg/kg (p<0.01); assay type: functional, Canis lupus familiaris; how it was run: as §2
Mustela putorius furo [14] = experiment: Inhibition of emesis induced by peroral administration of cisplatin in 5 ferrets at 0.3 mg/kg (p<0.01); assay type: functional; conditions: route oral
Mustela putorius furo [15] = experiment: Inhibition of emesis induced by peroral administration of cisplatin in 5 ferrets at 0.1 mg/kg (p<0.01); assay type: functional; conditions: route oral
Mustela putorius furo [16] = experiment: Inhibition of emesis induced by peroral administration of cisplatin in 5 ferrets at 0.03 mg/kg; assay type: functional; conditions: route oral
Rattus norvegicus [17] = experiment: Potency to inhibit bradycardiac effect measured by Von Bezold-Jarisch assay in 5 anesthetized rats; assay type: functional; conditions: read-out: ID50 (the source's name); how it was run: as §1
Rattus norvegicus [18] = experiment: Potency to inhibit bradycardiac effect measured by Von Bezold-Jarisch assay in 4 anesthetized rats; assay type: functional; how it was run: as §1

## COc1cccc2c1CCN(C1CC3CCC(C1)N3C)C2=O (stereo unspecified)
[1]
  Ki: 10 nM

## CCc1cccc(C(=O)N[C@@H]2CN3CCC2CC3)c1C
[1]
  Ki: 501 nM

## COc1cccc2c(=O)n(C3CC4CCC(C3)N4C)ccc12 (stereo unspecified)
[1]
  Ki: 2.51 nM

## CCCc1cn([C@@H]2CN3CCC2CC3)c(=O)c2ccccc12
[1]
  Ki: 5.01 nM

## CCc1cccc2c1CCN(C1CN3CCC1CC3)C2=O.Cl (stereo unspecified)
Rattus norvegicus [2]
  ED50: 0.18 µg/kg
[1]
  Ki: 0.2 nM

## O=c1c2ccccc2ccn1[C@@H]1CN2CCC1CC2
[1]
  Ki: 3.98 nM

## O=C(N[C@@H]1CN2CCC1CC2)c1c2n(c3ccccc13)CCCCC2
[1]
  Ki: 5.01 nM

## COc1cc(N)c(Cl)cc1C(=O)N[C@@H]1CN2CCC1CC2
[1]
  Ki: 0.251 nM

## CCc1cccc2c(=O)n([C@@H]3CN4CCC3CC4)ccc12.Cl
Rattus norvegicus [2]
  ED50: 0.13 µg/kg
[1]
  Ki: 0.2 nM

## COc1cccc(C(=O)N[C@@H]2CN3CCC2CC3)c1C
[1]
  Ki: 398 nM

## Cc1nccn1CC1CCc2c(c3ccccc3n2C)C1=O (stereo unspecified) [ONDANSETRON]
Canis familiaris [3]
  No. of emetic episodes: 8.33
Canis familiaris [4]
  No. of emetic episodes: 2
Canis familiaris [5]
  No. of emetic episodes: 12.67
Rattus norvegicus [6]
  ED50: 2.6 µg/kg
Canis familiaris [7]
  No. of emetic episodes: 3.17
Canis familiaris [8]
  No. of emetic episodes: 4.83
Canis familiaris [9]
  No. of emetic episodes: 18.33
Canis familiaris [10]
  No. of emetic episodes: 10.5
Canis familiaris [11]
  No. of emetic episodes: 13.33
Canis familiaris [12]
  No. of emetic episodes: 1
Canis familiaris [13]
  No. of emetic episodes: 1.17
Mustela putorius furo [14]
  No. of emetic episodes: 4.2
Mustela putorius furo [15]
  No. of emetic episodes: 2.2
Mustela putorius furo [16]
  No. of emetic episodes: 11.2

## Cc1cccc2c(=O)n(C3CN4CCC3CC4)ccc12.Cl (stereo unspecified)
Rattus norvegicus [2]
  ED50: 0.1 µg/kg
[1]
  Ki: 0.631 nM

## O=c1c2c3ccccc3n3c2c(cn1[C@@H]1CN2CCC1CC2)CCC3
Rattus norvegicus [6]
  ED50: 0.05 µg/kg

## Cl.O=c1c2cccc3c2c(cn1[C@@H]1CN2CCC1CC2)CCC3
Rattus norvegicus [6]
  ID50: 0.1
[1]
  Ki: 0.158 nM

## O=c1c2c3ccccc3n3c2c(cn1[C@H]1CN2CCC1CC2)CCC3
Rattus norvegicus [17]
  ED50: > 2.41 µg/kg

## Cl.O=c1c2cccc3c2c(cn1[C@H]1CN2CCC1CC2)CCC3
Rattus norvegicus [18]
  ID50: 2 pKi
[1]
  Ki: 7.94 nM

## COc1cc(N)c(Cl)cc1C(=O)N[C@H]1CN2CCC1CC2 [(R)ZACOPRIDE]
[1]
  Ki: 3.16 nM

## CN1C2CCC1CC(n1cc3c4c(cccc4c1=O)CCC3)C2 (stereo unspecified)
Rattus norvegicus [2]
  ED50: 0.65 µg/kg
[1]
  Ki: 0.794 nM

## Cn1c2ccccc2c2c(=O)n([C@@H]3CN4CCC3CC4)ccc21
Rattus norvegicus [2]
  ED50: 0.13 µg/kg

## O=C(N[C@H]1CN2CCC1CC2)c1c2n(c3ccccc13)CCCC2
[1]
  Ki: 12.6 nM

## O=C1c2cccc3c2[C@H](CCC3)CN1[C@H]1CN2CCC1CC2
[1]
  Ki: 2.51 nM

## O=c1c2cccc(Cl)c2ccn1[C@@H]1CN2CCC1CC2
[1]
  Ki: 2.51 nM
